Assay results collected from several papers.
Protocols differ between the studies behind these lines.

SMILES	cell line	assay	conditions	endpoint	result
COc1ccc(-c2ccc(-c3ccc(C(=N)N)nc3)s2)cc1Cl	OVCAR-5	cell growth or viability, SRB	–	GI50	1860 nM
COc1ccc(S(=O)(=O)Nc2ccc3oc(-c4ccc(NC(=O)c5cccc(C)c5[N+](=O)[O-])cc4)nc3c2)cc1	DLD-1	colony formation	–	EC50	16000 nM
COc1cc(Nc2nccc(-c3cnn4nc(OC)ccc34)n2)cc(C(F)(F)F)c1	BEN	cell growth or viability, ATP luminescence	–	IC50	> 3000 nM
CC/C(=C(\c1ccccc1)c1ccc(OCCN(C)C)cc1)c1ccccc1	Capan-2	cell growth or viability, ATP luminescence	72 h	EC90	25800 nM
CC[C@@H]1C=CC(=O)O[C@@H]1C[C@@H](O)[C@H](C)[C@H](OC)[C@@H](C)Cc1ccccc1	OVCAR-5	cell growth or viability, MTT	48 h	GI50	57.5 nM
CC#CC(=O)N1CC[C@@H](n2cc(-c3ccc(Oc4c(F)cccc4F)cc3)c3c(N)n[nH]c(=O)c32)C1	Granta-519	cell growth or viability, ATP luminescence	72 h	GI50	2690 nM
C[C@]12CC[C@@H]3c4ccc(O)cc4CC[C@H]3[C@@H]1CC[C@@H]2O	Capan-2	cell growth or viability, ATP luminescence	72 h	EC90	150000 nM
CC[C@@H]1C=CC(=O)O[C@@H]1C[C@@H](OC)[C@H](C)[C@H](OC)[C@@H](C)Cc1ccc(F)cc1	OVCAR-5	cell growth or viability, MTT	48 h	GI50	784 nM
C=CC(=O)N1CCC[C@@H](n2nc(-c3ccc(Oc4ccccc4)cc3)c3c(N)ncnc32)C1	Z-138	cell growth or viability, ATP luminescence	72 h	GI50	17200 nM
